From ChEMBL document CHEMBL3112586, “Synthesis of neolignans as microtubule stabilisers” (Bioorg Med Chem, 2014) come the findings set out here.

In series [1] the test system is MCF7. Briefly: Induction of microtubule polymerization in human MCF7 cells assessed as actin-tubulin cytoskeleton stabilization at 10 to 40 uM by confocal microscopy. It is filed as cell-based. In outline:
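MCF-7 cells treated, immunostained for actin and tubulin, and examined by confocal microscopy; paclitaxel-treated cells as positive control.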

Series [2] has as its target T1, Tubulin (Homo sapiens) (UniProt P68371+Q9H4B7+P0DPH7+P68366+Q13509+Q71U36+P04350+Q3ZCM7+P07437+P68363+Q9BQE3+Q6PEY2+Q13885+Q9BVA1+Q9BUF5). Briefly: Induction of tubulin polymerization (unknown origin) at 10 to 40 uM measured every min for 1 hr in presence of PDT. Type of series: protein-complex assay. In outline:
(§1)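 Tubulin 3 mg/mL in 80 mM PIPES pH 6.9, 2 mM MgCl2, 0.5 mM EGTA, 1 mM GTP, 15% glycerol at 37 °C with test compounds at varied concentrations; turbidity at 340 nm read every min for 1 h; podophyllotoxin inhibitor and paclitaxel stabiliser references, DMSO negative control.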

Series [3] addresses T1, Tubulin (Homo sapiens). Kind of series: Induction of tubulin polymerization (unknown origin) at 10 to 40 uM measured every min for 1 hr. Type of series: protein-complex assay. In outline: as §1
Another series has as its system MDA-MB-231. Briefly: Cell cycle arrest in human MDA-MB-231 cells assessed as increase in sub-diploid population after 24 hrs by propidium iodide staining-based FACS analysis. Type of series: functional. In outline:
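MDA-MB-231 grown in DMEM with 10% FBS at 37 °C, 5% CO2; 24 h treatment, then cold-PBS wash, 2 × 10⁶ cells/ml, absolute-ethanol fixation, RNase A, propidium iodide 50 µg/mL for 30 min at room temperature; flow cytometric DNA content, sub-diploid fraction scored.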

In series [4] the test system is MCF7. Briefly: Cell cycle arrest in human MCF7 cells assessed as accumulation at G1 phase at 5 to 30 uM after 24 hrs by propidium iodide staining-based FACS analysis. Type of series: functional. In outline: (§2)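 MCF-7 in DMEM, 10% FBS, 37 °C, 5% CO2; treated 24 h, harvested, washed cold PBS, resuspended 2 × 10⁶ cells/ml, fixed absolute ethanol, RNase A treated, propidium iodide (50 µg/mL) 30 min room temperature; DNA content by flow cytometry; phase distribution versus untreated control.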

In series [5] the test system is MCF7. Kind of series: Cell cycle arrest in human MCF7 cells assessed as decrease in S phase at 5 to 30 uM after 24 hrs by propidium iodide staining-based FACS analysis relative to untreated control. Type of series: functional. Summed up: as §2
Series [6] relates to MCF7. Briefly: Cytotoxicity against human MCF7 cells after 48 to 72 hrs by MTT assay. Type of series: functional, cell-based. In outline: (§3)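 Cells in DMEM, 10% FBS, 37 °C, 5% CO2, plated and incubated 24 h; compounds diluted in phenol-red-free DMEM with 0.5% FBS, vehicle control; after exposure, MTT (5 mg/mL stock) added 3 h, formazan dissolved in DMSO, absorbance 570 nm; IC50 derived; podophyllotoxin and tamoxifen positive controls.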

The subject of series [7] is MCF7. Kind of series: Cytotoxicity against human MCF7 cells after 48 hrs by MTT assay. Type of series: functional, cell-based. Particulars: MCF7, 48 h. Summed up:
as §3

In series [8] the test system is Mus musculus. Briefly: Toxicity in Swiss albino mouse assessed as absolute heart weight at 5 to 1000 mg/kg, po relative to control. It is filed as organism-based. Set-up: dose 5-1000 mg/kg, route oral. Particulars: in vivo.
Series [9] relates to Mus musculus. Briefly: Toxicity in Swiss albino mouse assessed as relative kidney weight at 5 to 1000 mg/kg, po relative to control. Type of series: organism-based. On the set-up: dose 5-1000 mg/kg, route oral. Particulars: in vivo. In outline:
(§4)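 One oral dose (5–1000 mg/kg; DMSO then 0.7% carboxymethyl cellulose vehicle; controls vehicle-only) was given to groups of 6 mice (3 male, 3 female). On day 7 the animals were sacrificed and necropsied for gross pathology. Absolute and relative weights of vital organs were recorded and compared with control.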

For series [10], the system named is Mus musculus. Briefly: Toxicity in Swiss albino mouse assessed as relative lungs weight at 5 to 1000 mg/kg, po relative to control. Type of series: organism-based. Set-up: dose 5-1000 mg/kg, route oral. Conditions: in vivo. Summed up: as §4
Series [11] deals with Mus musculus. Briefly: Toxicity in Swiss albino mouse assessed as mortality up to 1000 mg/kg, po. Type of series: organism-based. Set-up: dose 1000 mg/kg, route oral. Conditions: in vivo. In outline:
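Acute oral toxicity per OECD guideline 423. Mice of 20–25 g, 3 male and 3 female per group (n = 6), acclimatised 7 days. Single oral dose of 5, 50, 300 or 1000 mg/kg in DMSO suspended in 0.7% carboxymethyl cellulose; controls got vehicle only. Mortality and clinical signs checked hourly on the dosing day, then daily. On day 7: body weight, haematology, serum biochemistry, necropsy and organ weights.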

Series [12] deals with Mus musculus. Kind of series: Toxicity in Swiss albino mouse assessed as change in cholesterol level at 50 mg/kg, po (reference value: 81.64 +/- 4.26 mg/dL). It is filed as organism-based. On the set-up: dose 50 mg/kg, route oral. Conditions: in vivo.
The subject of series [13] is Mus musculus. Briefly: Toxicity in Swiss albino mouse assessed as change in cholesterol level at 5 mg/kg, po (reference value: 81.64 +/- 4.26 mg/dL). Type of series: organism-based. Set-up: dose 5 mg/kg, route oral. Conditions: in vivo.
Series [14] deals with Mus musculus. Kind of series: Toxicity in Swiss albino mouse assessed as change in serum protein level at 50 mg/kg, po (reference value: 1.11 +/- 0.14 mg/ml). Type of series: organism-based. Set-up: dose 50 mg/kg, route oral. Conditions: in vivo.
Series [15] has as its system Mus musculus. Kind of series: Toxicity in Swiss albino mouse assessed as change in albumin level at 5 mg/kg, po (reference value: 3.35 +/- 0.51 g/dL). It is filed as organism-based. On the set-up: dose 5 mg/kg, route oral. Conditions: in vivo.
The test system of series [16] is Mus musculus. Kind of series: Toxicity in Swiss albino mouse assessed as change in SGOT level at 300 mg/kg, po (reference value: 25.27 +/- 1.32 U/L). Set-up: dose 300 mg/kg, route oral. Type of series: organism-based. Conditions: in vivo.
For series [17], the system named is Mus musculus. Briefly: Toxicity in Swiss albino mouse assessed as change in WBC count at 5 mg/kg, po (reference value: 14.2 +/- 7.49 X 10^3/mm'3). It is filed as organism-based. On the set-up: dose 5 mg/kg, route oral. Particulars: in vivo.
Series [18] relates to Mus musculus. Briefly: Toxicity in Swiss albino mouse assessed as change in RBC count at 300 mg/kg, po (reference value: 5.43 +/- 0.27 million/mm'3). It is filed as organism-based. Set-up: dose 300 mg/kg, route oral. Conditions: in vivo.
In series [19] the test system is Mus musculus. Kind of series: Toxicity in Swiss albino mouse assessed as change in total haemoglobin level at 1000 mg/kg, po (reference value: 11.39 +/- 0.84 g/dL). It is filed as organism-based. Set-up: dose 1000 mg/kg, route oral. Particulars: in vivo.
The subject of series [20] is Mus musculus. Briefly: Toxicity in Swiss albino mouse assessed as change in total haemoglobin level at 5 mg/kg, po (reference value: 11.39 +/- 0.84 g/dL). It is filed as organism-based. On the set-up: dose 5 mg/kg, route oral. Conditions: in vivo.

Molecules are shown by their SMILES. Calls of active or inactive are those of the source. The calls are words filed in the database; no cut-off is given here.

`CCOC(=O)/C=C/c1ccc(O)c(/C(=C/c2ccc(O)cc2)C(=O)OCC)c1`: the result in the series on MCF7 [1], at Tubulin (Homo sapiens) [2] and in the series with MCF7 [4] was inactive. The result at Tubulin (Homo sapiens) [3], in the series with MCF7 [5] and in the series with MCF7 [6] was Active. For the same compound, the Activity entry in the series with MDA-MB-231 was “Dose-dependent effect”; with Mus musculus [8], “Non-toxic”; in the series with Mus musculus [9], “Non-toxic”; in the series with Mus musculus [10], “Non-toxic”; with Mus musculus [11] it was “Non-toxic”; in the series with Mus musculus [12], 58.62 mg/dL. For the same compound, the Activity was found to be 75.94 mg/dL with Mus musculus [13]; 0.94 mg/mL with Mus musculus [14]; 3.17 g/dL in the series on Mus musculus [15]; 37.95 U/L with Mus musculus [16]; 14.6 ×10³ /mm3 in the series with Mus musculus [17]; 5.11 million/mm3 with Mus musculus [18]. The Activity in the series on Mus musculus [19] worked out at 13.32 g/dL; with Mus musculus [20] it was 12.35 g/dL. This compound displayed a half-inhibitory concentration (IC50) with MCF7 [7] of 9.29 µM.
